# Calls of active or inactive are those of the source.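 The calls were made as follows, unless noted: active = fluorescence slope after compound addition differing from the mean of all tested samples at 99.7% confidence, mostly higher but some lower; inactive = the rest.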
# Assays:
# [1] = inhibitors of TNFa-induced NFkB p65 translocation, primary screen, imaging, HUVEC, MLSMR starter and 10KST1 sets (AID 438;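 active = inhibition above 20% together with a positive visual image hit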;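 also: compound added about 3h40 before a 20 min TNFalpha stimulation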;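 as to inhibition: signal is the nuclear over cytoplasmic p65 intensity ratio per well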); settings: HUVEC TNFa-induced p65 nuclear translocation; cell count: measured here: nuclei count (cytotoxicity indicator), at 2.08 µM; inhibition: at 2 µM, stronger effect = higher value, 0% TNFa-plus-vehicle, 100% no-TNFa wells
# [2] = inhibitors of mutant huntingtin aggregation, primary screen, imaging, exon1htt(103Q)mCFP cells, high-content imaging (AID 483;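 active = visual image review flags a hit and inhibition of aggregation exceeds 20%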;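 also: compound exposure lasted 3 days before fixation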;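 as to nuclei count: percent of the per-plate median nuclei count of sample wells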); settings: exon1htt(103Q)mCFP cell line, aggregate imaging, at 2 µM; inhibition of aggregation: stronger effect = higher value; nuclei count: measured here: cell count, toxicity
# [3] = inhibitors of E-selectin induction by TNFa, primary screen, imaging, HUVEC, immunofluorescence, MLSMR starter and 10KST1 sets (AID 487;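 active = visually confirmed hit in the image check and inhibition above 20%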;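 as to inhibition: signal is fraction of cell area covered by stained E-selectin grains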;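 as to nuclei count: 100% = median nuclei count of all wells on the same plate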); settings: HUVEC TNFalpha-induced E-selectin immunofluorescence imaging, at 2 µM; inhibition: stronger effect = higher value; nuclei count: measured here: cell number, toxicity
# [4] = target: Voltage-gated potassium channel subunit beta-2 (Rattus norvegicus) (UniProt P62483); assay: KvBeta enzyme negative modulators, primary screen, biochemical, NADPH fluorescence (AID 622;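 active = fluorescence slope higher than the sample average by over 3 SD, cut at about -0.22 in these data, passing the limit was not always enough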;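 also: slope of raw intensity against log time taken from 70 to 1610 s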); settings: recombinant KvBeta, 4-cyanobenzaldehyde reduction, at 10 µM, stronger effect = higher value
# Voltage-gated potassium channel subunit beta-2 (Rattus norvegicus), sequence (P62483 whole entry, looked up): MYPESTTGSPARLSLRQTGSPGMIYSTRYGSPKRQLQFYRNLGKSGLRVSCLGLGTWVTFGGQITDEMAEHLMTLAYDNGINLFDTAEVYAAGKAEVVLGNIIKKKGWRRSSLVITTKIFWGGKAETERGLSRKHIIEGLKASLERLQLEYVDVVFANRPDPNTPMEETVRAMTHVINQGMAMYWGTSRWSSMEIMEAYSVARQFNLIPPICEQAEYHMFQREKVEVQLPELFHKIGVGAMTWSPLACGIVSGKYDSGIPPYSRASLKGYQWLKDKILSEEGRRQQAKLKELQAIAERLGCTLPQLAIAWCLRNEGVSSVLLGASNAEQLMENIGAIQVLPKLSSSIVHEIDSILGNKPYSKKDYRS
# [5] = target: Voltage-gated potassium channel subunit beta-2 (Rattus norvegicus) (UniProt P62483); assay: KvBeta positive modulators, primary screen, biochemical, NADPH fluorescence (AID 623;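 active = NADPH fluorescence slope more negative than the mean of all samples by about 3 SD, 99.7% confidence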;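 also: fluorescence intensity change per second fitted from 20 to 320 s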); settings: Recombinant KvBeta, NADPH fluorescence decrease slope, 10 min; at 10 µM; stronger effect = lower value
# [6] = target: Muscarinic acetylcholine receptor M4 (Homo sapiens) (UniProt P08173); assay: compounds altering M4/GIRK thallium flux, either direction, primary screen, M4 allosteric agonist project, cell-based, HEK293 M4/GIRK, BTC-AM (AID 625); settings: at 10 µM, actives lie on both sides;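 also: thallium influx through GIRK channels coupled to M4 in HEK293 cells with BTC-AM dye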
# Muscarinic acetylcholine receptor M4 (Homo sapiens), sequence (P08173 whole entry, looked up): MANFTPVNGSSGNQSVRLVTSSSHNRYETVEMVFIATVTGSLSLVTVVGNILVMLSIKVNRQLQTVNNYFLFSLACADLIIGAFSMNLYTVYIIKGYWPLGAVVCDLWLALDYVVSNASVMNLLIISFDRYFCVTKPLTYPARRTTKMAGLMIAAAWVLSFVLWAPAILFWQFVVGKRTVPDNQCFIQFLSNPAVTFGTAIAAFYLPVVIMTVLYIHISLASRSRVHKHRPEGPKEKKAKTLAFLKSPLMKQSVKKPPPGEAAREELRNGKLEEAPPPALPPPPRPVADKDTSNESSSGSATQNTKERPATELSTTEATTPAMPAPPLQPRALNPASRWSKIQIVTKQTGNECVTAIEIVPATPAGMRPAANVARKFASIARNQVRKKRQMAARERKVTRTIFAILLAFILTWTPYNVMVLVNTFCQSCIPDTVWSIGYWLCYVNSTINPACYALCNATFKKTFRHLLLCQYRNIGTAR
# How it was run: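 assay system = HEK293 cells with M4 receptor and GIRK channels | medium = pH 7.3 thallium assay buffer | doses = 10 µM final, single point | timing = cells overnight at 37 °C, BTC-AM loading 1 h, reads 2 min total | signal = BTC-AM fluorescence, 1 Hz kinetic reads | read-out = post-addition slope, 15–24 s, of baseline-normalized fluorescence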
# [7] = inhibitors of Sendai virus-induced IRF3 signaling, primary screen, TLR/RLR signaling modifier project, cell-based, Sendai virus stimulus, luciferase, 10K MLSCN set (AID 602276;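 active = inhibition at or above 50% at 10 µM; inactive = inhibition below 50%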;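 also: firefly luciferase from ISG56 promoter only with Renilla not read in this screen; 0% = Sendai virus plus DMSO and 100% = medium plus DMSO without virus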); settings: HEK293 RL24 IRF3 luciferase reporter, at 10 µM, stronger effect = higher value
# [8] = inhibitors of poly I:C-induced TLR3 signaling, primary screen, cell-based, poly I:C stimulus, luciferase, 10K MLSCN set (AID 602277;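 active = inhibition of the reporter signal at or above 50%; inactive = inhibition below 50%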); settings: HEK293-TLR3 RL24 IRF3 luciferase reporter, at 10 µM, stronger effect = higher value
Compound,cell count [1],inhibition [1],inhibition of aggregation [2],nuclei count [2] [%],inhibition [3],nuclei count [3] [%],fluorescence slope [4],NADPH fluorescence slope [5],fluorescence slope [6],inhibition [7],inhibition [8]
OCc1nc2ccccc2n1CC(O)Cn1ccc2ccccc21 (stereo not drawn),463,2.9% (inactive),-7.1% (inactive),98.2,-71.2% (inactive),117,-0.577 (inactive),-5e-05 (inactive),0.00376 (inactive),1.37% (inactive),-8.82% (inactive)
O=C(c1ccccc1)N1CCCCC(Sc2nnnn2-c2ccccc2)C1=O (stereo not drawn),385,-15.4% (inactive),28.5% (inactive),76.4,-112% (inactive),134,-0.546 (inactive),-2.4e-05 (inactive),0.00399 (inactive),4.27% (inactive),4.71% (inactive)
Cc1cc(C)nc(SCc2nnc(SCc3ccccc3Cl)o2)n1,428,-8.3% (inactive),16.9% (inactive),110,-33.4% (inactive),98.3,-0.468 (inactive),-0.000278 (inactive),0.00428 (inactive),6.47% (inactive),0.418% (inactive)
CCOc1ccc(C2/C(=C(/O)c3ccccc3)C(=O)C(=O)N2CCCN(C)C)cc1OC (stereo not drawn),411,-1.1% (inactive),-13.7% (inactive),102,-29.6% (inactive),92.2,-0.446 (inactive),-4.1e-05 (inactive),0.00491 (inactive),19.2% (inactive),15.1% (inactive)
c1csc(-c2nc3nc4ccccc4nc3n2Cc2ccc3c(c2)OCO3)c1,837,1.7% (inactive),-18.6% (inactive),114,-9.5% (inactive),108,-0.405 (inactive),-4.1e-05 (inactive),0.00582 (inactive),-28.9% (inactive),-79.4% (inactive)
CCOC(=O)/C=C(\C)Sc1cc(=O)oc2ccccc12,571,18.4% (inactive),-8.4% (inactive),93.3,-103% (inactive),126,-0.549 (inactive),-6e-05 (inactive),0.00418 (inactive),25.8% (inactive),47.5% (inactive)
CCN(CC)c1ccc2c(c1)C(=O)N(C)C2=O,580,-1.9% (inactive),-5.6% (inactive),92.2,-49% (inactive),104,-0.417 (inactive),-6.9e-05 (inactive),0.00562 (inactive),-6.87% (inactive),-37.5% (inactive)
CN(C(=O)c1ccno1)c1nnc(-c2cnccn2)s1,596,-10.8% (inactive),10.8% (inactive),97.4,-39.5% (inactive),107,-0.309 (inactive),-5.2e-05 (inactive),0.00542 (inactive),5.76% (inactive),10.1% (inactive)
Cc1ccc2nsnc2c1S(=O)(=O)N1CCN(Cc2ccc3c(c2)OCO3)CC1,486,-13.1% (inactive),-11.5% (inactive),108,-9.8% (inactive),83.9,-0.468 (inactive),-4.9e-05 (inactive),0.00415 (inactive),12.5% (inactive),27.7% (inactive)
CC1(C)Cc2noc(N)c2C(C)(C)N1O,762,-11.6% (inactive),-36.8% (inactive),118,-81.1% (inactive),110,-0.39 (inactive),4.7e-05 (inactive),0.00626 (inactive),13.8% (inactive),22.1% (inactive)
O=C(N1CCCCCC1)N1CCN(S(=O)(=O)N2CCCCC2)CC1,323,-2.2% (inactive),9.2% (inactive),106,-33.5% (inactive),126,-0.579 (inactive),-4.8e-05 (inactive),0.00553 (inactive),24% (inactive),12.9% (inactive)
COc1cc(C(=O)N2CCCC(c3nc(-c4cccs4)no3)C2)cc(OC)c1OC (stereo not drawn),709,-19.4% (inactive),4.4% (inactive),89,-30.6% (inactive),101,-0.508 (inactive),-0.000226 (inactive),0.00584 (inactive),13.5% (inactive),12.8% (inactive)
Cc1nnc(NC2CCCCC2)[nH]c1=O,358,5.3% (inactive),-1.6% (inactive),103,-59.1% (inactive),115,-0.592 (inactive),-3.6e-05 (inactive),0.00733 (inactive),12.6% (inactive),14.5% (inactive)
CCCCc1ccc(NC(=O)c2c(C)noc2C)cc1,451,-2.5% (inactive),0.1% (inactive),109,47.3% (inactive),95.2,-0.563 (inactive),-0.000106 (inactive),0.00365 (inactive),-8.01% (inactive),-38.5% (inactive)
CC(C)OC(=O)CSc1nnnn1-c1ccc2c(c1)OCCO2,294,-9.9% (inactive),-2.7% (inactive),111,-0.1% (inactive),118,-0.228 (inactive),-3.6e-05 (inactive),0.00598 (inactive),-0.252% (inactive),-97.9% (inactive)
CC(C(=O)N1CC2(C)CC1CC(C)(C)C2)N1C(=O)c2ccccc2C1=O (stereo not drawn),239,5.1% (inactive),14.3% (inactive),99.8,-114% (inactive),95.5,-0.504 (inactive),-5.6e-05 (inactive),0.00376 (inactive),20.7% (inactive),17.3% (inactive)
COc1cccc(C2=NOC(C(=O)Nc3ccc(C(C)=O)cc3)C2)c1 (stereo not drawn),808,-16.3% (inactive),-6.4% (inactive),107,-49.8% (inactive),80,-0.583 (inactive),2.1e-05 (inactive),0.00535 (inactive),-34.2% (inactive),-61.5% (inactive)
O=S(=O)(NCCc1ccccn1)c1cccs1,601,-23% (inactive),-31.3% (inactive),119,-28.9% (inactive),147,-0.417 (inactive),-0.000114 (inactive),0.00561 (inactive),19.1% (inactive),34.4% (inactive)
CC1(C)Cc2nc3oc4c(N(CCO)Cc5ccccc5)ncnc4c3cc2CO1,558,6.7% (inactive),-1.1% (inactive),101,-29.7% (inactive),122,-0.27 (inactive),-1.6e-05 (inactive),0.0057 (inactive),-1.42% (inactive),5.17% (inactive)
Brc1ccc(-c2cn3cccnc3n2)cc1,514,3.4% (inactive),-8.8% (inactive),121,-4.5% (inactive),110,-0.138 (active),7.5e-06 (inactive),0.00424 (inactive),-47.6% (inactive),-89.9% (inactive)
COC(=O)c1cc(Br)ccc1-c1ccc(/C=N/n2nnnc2N)o1,438,1% (inactive),-4.4% (inactive),97.9,-56% (inactive),111,-0.531 (inactive),-2.3e-05 (inactive),0.00728 (inactive),15.2% (inactive),24.4% (inactive)
CCOC(=O)COc1ccc(S(=O)(=O)Nc2ccc3c(c2)OCO3)cc1,408,9.5% (inactive),3.4% (inactive),98.2,-137% (inactive),115,-0.588 (inactive),-0.000101 (inactive),0.00399 (inactive),12.4% (inactive),19.9% (inactive)
COC(=O)c1c(-c2ccc(F)cc2)noc1N,502,5.3% (inactive),-3.7% (inactive),106,-2% (inactive),104,-0.278 (inactive),-6.3e-06 (inactive),0.00633 (inactive),-1.09% (inactive),-9.58% (inactive)
O=C1CCCC2=C1C(c1ccsc1)CC(=O)N2c1ccccc1 (stereo not drawn),550,-11.1% (inactive),-6.3% (inactive),100,-88.5% (inactive),95.1,-0.422 (inactive),-0.000362 (inactive),0.00622 (inactive),15.9% (inactive),19.3% (inactive)
Cc1ccccc1CS(=O)(=O)Cc1ccc(C(=O)NCCCN2CCOCC2)o1,434,5% (inactive),-1.9% (inactive),99,-156% (inactive),120,-0.586 (inactive),-2.7e-05 (inactive),0.00703 (inactive),-17.1% (inactive),-16.4% (inactive)
CCOC(=O)CN1C2=NCCN2c2ccccc21,428,3.8% (inactive),-1.1% (inactive),76.3,-107% (inactive),125,-0.605 (inactive),-8.6e-06 (inactive),0.00469 (inactive),13.8% (inactive),18.8% (inactive)
CCCC(O)(CCN(C)C)c1ccc(OC)cc1 (stereo not drawn),701,6.7% (inactive),18.4% (inactive),95.2,-50.6% (inactive),87.3,-0.543 (inactive),-8.4e-06 (inactive),0.00506 (inactive),21.2% (inactive),29.6% (inactive)
CCOC(=O)CCC(=O)Nc1ccc(S(=O)(=O)N2CCCC2)cc1,720,-3% (inactive),3.2% (inactive),98.3,-15.9% (inactive),126,-0.468 (inactive),2.8e-05 (inactive),0.00707 (inactive),-1.78% (inactive),100% (active)

# — PubChem BioAssay
